Test results: ChEMBL document CHEMBL5724801, “EUbOPEN Chemogenomics Library - Multiplex” (2024)
Where “and” joins values, the source holds several entries; their conditions need not be identical. Equal entries are not always repeated.

The compounds below were run on U2OS (assay: Multiplex assay against U2OS). Settings: human, 12 h, 1 µM, compound concentration 1 uM.
Assay type: toxicity, cell-based
How it was run: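 Per cents of healthy-nucleus cells form the tubulin, mitochondrial-mass and membrane-permeability phenotype values. Live cells were stained at seeding with Hoechst33342, BioTracker Green Microtubule Cytoskeleton Dye, MitoTracker Red and Annexin V Alexa Fluor 680. After compound addition they were imaged on a CQ1 microscope at 37°C and 5% CO2, and CellPathfinder machine-learning gating split them into Hoechst high-intensity objects or normal cells, normal cells into healthy, pyknosed or fragmented nuclei, and pyknosed cells into mitotic or apoptotic.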

SMILES	Population Apoptotic (%)	Population Fragmented Nuclei (%)	Population Healthy Nuclei (%)	Population Hoechst High Intensity Objects (%)	Population Membrane Permeable-Phenotype (%)	Population Mitochondria Different-Phenotype (%)	Population Mitotic Cells (%)	Population Normal (%)	Population Pyknosed Nuclei (%)	Population Tubulin-Different-Phenotype (%)
CN(C)C(=O)Cn1cc(-c2ccc(-c3cncc4ccccc34)cc2)cn1	68% and 69%	22% and 18%	68% and 69%	3% and 0%	8% and 6%	4% and 2%	31% and 30%	96% and 99%	9% and 11%	5% and 3%
Cc1cccc(NC(=O)CN2CCC(c3ccccn3)CC2)c1.Cl.Cl	90% and 57%	27% and 17%	67% and 76%	1% and 0%	5% and 4%	2%		98% and 99%	5% and 6%	3%

Same assay, conditions: human, 12 h, 1 µM, compound concentration 1 uM

SMILES	Total Cell Count
CN(C)C(=O)Cn1cc(-c2ccc(-c3cncc4ccccc34)cc2)cn1	240 and 110
Cc1cccc(NC(=O)CN2CCC(c3ccccn3)CC2)c1.Cl.Cl	208 and 111

Same assay, conditions: human, 12 h, 10 µM, compound concentration 10 uM

SMILES	Population Apoptotic (%)	Population Fragmented Nuclei (%)	Population Healthy Nuclei (%)	Population Hoechst High Intensity Objects (%)	Population Membrane Permeable-Phenotype (%)	Population Mitochondria Different-Phenotype (%)	Population Normal (%)	Population Pyknosed Nuclei (%)	Population Tubulin-Different-Phenotype (%)	Total Cell Count
CN(C)C(=O)Cn1cc(-c2ccc(-c3cncc4ccccc34)cc2)cn1	66% and 100%	21% and 18%	67% and 75%	5% and 3%	20% and 22%	12% and 19%	94% and 96%	10% and 5%	14% and 23%	205 and 98
Cc1cccc(NC(=O)CN2CCC(c3ccccn3)CC2)c1.Cl.Cl	72% and 66%	34% and 21%	55% and 70%	2% and 1%	8% and 12%	6% and 7%	97% and 98%	10% and 8%	3% and 9%	216 and 111

Same assay, conditions: human, 12 h, 10 µM, compound concentration 10 uM

SMILES	Population Mitotic Cells (%)
Cc1cccc(NC(=O)CN2CCC(c3ccccn3)CC2)c1.Cl.Cl	27% and 33%

Same assay, conditions: human, 24 h, 1 µM, compound concentration 1 uM

SMILES	Population Apoptotic (%)	Population Fragmented Nuclei (%)	Population Healthy Nuclei (%)	Population Hoechst High Intensity Objects (%)	Population Membrane Permeable-Phenotype (%)	Population Mitochondria Different-Phenotype (%)	Population Mitotic Cells (%)	Population Normal (%)	Population Pyknosed Nuclei (%)	Population Tubulin-Different-Phenotype (%)
CN(C)C(=O)Cn1cc(-c2ccc(-c3cncc4ccccc34)cc2)cn1	100% and 90%	21% and 15%	69% and 76%	3% and 1%	5% and 8%	2% and 6%	0% and 9%	96% and 98%	8%	4%
Cc1cccc(NC(=O)CN2CCC(c3ccccn3)CC2)c1.Cl.Cl	76% and 73%	22% and 21%	70% and 67%	3% and 0%	5% and 7%	3% and 4%	23% and 26%	96% and 99%	7% and 11%	3% and 5%

Same assay, conditions: human, 24 h, 1 µM, compound concentration 1 uM

SMILES	Total Cell Count
CN(C)C(=O)Cn1cc(-c2ccc(-c3cncc4ccccc34)cc2)cn1	278 and 127
Cc1cccc(NC(=O)CN2CCC(c3ccccn3)CC2)c1.Cl.Cl	249 and 135

Same assay, conditions: human, 24 h, 10 µM, compound concentration 10 uM

SMILES	Population Apoptotic (%)	Population Fragmented Nuclei (%)	Population Healthy Nuclei (%)	Population Hoechst High Intensity Objects (%)	Population Membrane Permeable-Phenotype (%)	Population Mitochondria Different-Phenotype (%)	Population Mitotic Cells (%)	Population Normal (%)	Population Pyknosed Nuclei (%)	Population Tubulin-Different-Phenotype (%)
CN(C)C(=O)Cn1cc(-c2ccc(-c3cncc4ccccc34)cc2)cn1	54% and 80%	25% and 11%	64% and 84%	3% and 2%	19% and 16%	9% and 15%	45% and 20%	96% and 97%	9% and 4%	10% and 14%
Cc1cccc(NC(=O)CN2CCC(c3ccccn3)CC2)c1.Cl.Cl	85% and 75%	32% and 20%	55% and 73%	3% and 2%	6% and 17%	3% and 5%	14% and 25%	96% and 97%	11% and 6%	2% and 10%

Same assay, conditions: human, 24 h, 10 µM, compound concentration 10 uM

SMILES	Total Cell Count
CN(C)C(=O)Cn1cc(-c2ccc(-c3cncc4ccccc34)cc2)cn1	244 and 110
Cc1cccc(NC(=O)CN2CCC(c3ccccn3)CC2)c1.Cl.Cl	243 and 131

Same assay, conditions: human, 48 h, 1 µM, compound concentration 1 uM

SMILES	Population Apoptotic (%)	Population Fragmented Nuclei (%)	Population Healthy Nuclei (%)	Population Hoechst High Intensity Objects (%)	Population Membrane Permeable-Phenotype (%)	Population Mitochondria Different-Phenotype (%)	Population Mitotic Cells (%)	Population Normal (%)	Population Pyknosed Nuclei (%)	Population Tubulin-Different-Phenotype (%)
CN(C)C(=O)Cn1cc(-c2ccc(-c3cncc4ccccc34)cc2)cn1	87% and 88%	18% and 20%	69% and 67%	2% and 3%	6% and 12%	3% and 9%	12% and 11%	97% and 96%	12% and 11%	4% and 9%
Cc1cccc(NC(=O)CN2CCC(c3ccccn3)CC2)c1.Cl.Cl	82% and 94%	18% and 17%	72%	2% and 3%	6% and 2%	3%		97% and 96%	8% and 10%	3% and 2%

Same assay, conditions: human, 48 h, 1 µM, compound concentration 1 uM

SMILES	Total Cell Count
CN(C)C(=O)Cn1cc(-c2ccc(-c3cncc4ccccc34)cc2)cn1	333 and 163
Cc1cccc(NC(=O)CN2CCC(c3ccccn3)CC2)c1.Cl.Cl	341 and 182

Same assay, conditions: human, 48 h, 10 µM, compound concentration 10 uM

SMILES	Population Apoptotic (%)	Population Fragmented Nuclei (%)	Population Healthy Nuclei (%)	Population Hoechst High Intensity Objects (%)	Population Membrane Permeable-Phenotype (%)	Population Mitochondria Different-Phenotype (%)	Population Normal (%)	Population Pyknosed Nuclei (%)	Population Tubulin-Different-Phenotype (%)	Total Cell Count
CN(C)C(=O)Cn1cc(-c2ccc(-c3cncc4ccccc34)cc2)cn1	74% and 92%	22% and 21%	62% and 68%	2	15% and 20%	8% and 14%	97	14% and 9%	8% and 16%	302 and 149
Cc1cccc(NC(=O)CN2CCC(c3ccccn3)CC2)c1.Cl.Cl	96% and 83%	29% and 19%	60% and 74%	3	6% and 10%	6% and 4%	96	9% and 6%	3% and 4%	303 and 198
